Test [1] has as its target Muscarinic acetylcholine receptor. As to the kind of experiment: In vitro binding affinity for muscarinic receptor by displacing [3H]quinuclidinyl benzilate binding on rat brain homogenate. It counts as tissue-based. In outline: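 Two concentration–response curves, five concentrations covering 3 decades, triplicates. IC50 estimated from hand-drawn log concentration–response curves and converted to Ki with Cheng–Prusoff equation.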

The target is the same in test [2]. The experiment in a line: In vitro binding affinity for muscarinic receptor by displacing [3H]quinuclidinyl benzilate binding on rat brain stem homogenate. In kind it is tissue-based. In outline:
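Two full curves, five test concentrations over 3 decades in triplicate. Hand-drawn log curves gave IC50; Ki by Cheng–Prusoff.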

Test [3] has the same target. As to the kind of experiment: In vitro binding affinity for muscarinic receptor by displacing [3H]oxotremorine-M binding on rat brain homogenate. It counts as tissue-based. In outline:
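Duplicate full curves of five drug concentrations over 3 decades, triplicate points. IC50 taken from hand-drawn log curves; Ki via Cheng–Prusoff.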

Test [4] concerns the target T1, Muscarinic acetylcholine receptor M1 (Rattus norvegicus, UniProt P08482).
T1 sequence (P08482 whole entry): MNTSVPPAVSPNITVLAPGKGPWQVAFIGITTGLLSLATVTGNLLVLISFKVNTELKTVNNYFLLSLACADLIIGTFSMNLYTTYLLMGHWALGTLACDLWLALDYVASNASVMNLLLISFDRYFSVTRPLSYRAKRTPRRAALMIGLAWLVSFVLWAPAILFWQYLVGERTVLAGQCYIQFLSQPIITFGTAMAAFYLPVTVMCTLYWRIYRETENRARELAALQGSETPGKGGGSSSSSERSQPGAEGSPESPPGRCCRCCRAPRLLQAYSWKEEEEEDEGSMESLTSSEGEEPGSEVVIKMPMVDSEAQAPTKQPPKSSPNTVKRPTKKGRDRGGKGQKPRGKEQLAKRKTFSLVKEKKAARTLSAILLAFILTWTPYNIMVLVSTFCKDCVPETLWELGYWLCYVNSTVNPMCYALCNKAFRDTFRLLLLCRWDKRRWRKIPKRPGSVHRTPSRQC
The experiment in a line: In vitro binding affinity for muscarinic M1 receptor by displacing [3H]pirenzepine binding on rat brain homogenate. It counts as tissue-based. In outline:
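Two complete curves, five test concentrations spanning 3 decades, each in triplicate. IC50 read from hand-drawn log concentration–response curves, converted to Ki by Cheng–Prusoff.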

For test [5], the species on record is Rattus norvegicus. The experiment in a line: Ratio of binding affinity at [3H]quinuclidinyl benzilate binding on rat brain homogenate to [3H]- Oxotremorine-M binding on rat brain homogenate. It counts as functional. A digest of the protocol: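 Ago ratio computed as Ki from [³H]QNB binding to whole rat brain homogenate divided by Ki from [³H]oxotremorine-M binding to whole rat brain homogenate.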

Test [6] is filed under the species Rattus norvegicus. As to the kind of experiment: Ratio of binding affinity at [3H]quinuclidinyl benzilate binding on rat brain stem homogenate to [3H]pirenzepine binding on rat brain homogenate.

One may read the Ki as a dissociation constant, usually derived from enzyme kinetics or from competition with a known ligand. Read a high Ki as weaker binding. Take `CCCCn1ncc(C2=CCCN(C)C2)n1`: the Ki in test [1] worked out at 48 nM; in test [2] it was 37 nM; in test [3] it was 2.5 nM; in test [4], 13 nM. The Ratio stood at 19 in the test filed under Rattus norvegicus [5] and 2.8 in the test filed under Rattus norvegicus [6].

For the compound `C=Cn1nnc(C2=CCCN(C)C2)n1`, the Ki in test [1] came to 230 nM; in test [2], 90 nM; in test [3] it was 92 nM; in test [4], 120 nM. Besides, the results for the Ratio in the test listed under Rattus norvegicus [5] and in the test listed under Rattus norvegicus [6] were 2.5 and 0.8, respectively.

On to `C=CCn1ncc(C2=CCCN(C)C2)n1`, for which the inhibition constant (Ki) in test [1] was determined as 43 nM; in test [2], 32 nM; in test [3], 4.7 nM; in test [4], 6.3 nM. Also, the Ratio in the test filed under Rattus norvegicus [5] came out at 9.1; in the test listed under Rattus norvegicus [6], 5.1.

For `CCn1nnc(C2=CCCN(C(C)C)C2)n1`, the values for the Ki in test [3] and in test [4] were 300 nM and 270 nM, respectively.

Regarding `CC1C=C(c2nnn(C)n2)CNC1` (configuration not stated), the values for the Ki in test [3] and in test [4] were 69 nM and 180 nM, respectively.

Regarding `C#CCn1ncc(C2CCCNC2)n1` (racemic), the inhibitory constant (Ki) amounted to 320 nM in test [1], 130 nM in test [2], 2.5 nM in test [3] and 84 nM in test [4].

As to `C=CCn1nnc(C2=CCCN(C)C2)n1`, the Ki in test [1] is 140 nM; in test [2], 46 nM; in test [3], 13 nM; in test [4], 21 nM. Moreover, the values for the Ratio in the test listed under Rattus norvegicus [5] and in the test listed under Rattus norvegicus [6] were 11 and 2.2, respectively.

On to `CCn1ncc(C2CCCNC2)n1` (racemic), for which the Ki in test [1] was 530 nM; in test [2], 280 nM; in test [3], 11 nM; in test [4], 260 nM. Further, the values for the Ratio in the test filed under Rattus norvegicus [5] and in the test listed under Rattus norvegicus [6] were 48 and 1.1, respectively.

As to `CCCCCn1nnc(C2=CCCN(C)C2)n1`, the Ki came out at 130 nM in test [1], 110 nM in test [2], 16 nM in test [3] and 26 nM in test [4]. In addition, the Ratio in the test listed under Rattus norvegicus [5] is 8.1; in the test filed under Rattus norvegicus [6], 4.2.

Turning to `Cn1nnc(C2=CCCNC2)n1`, the Ki came out at 4.5 nM in test [3] and 1350 nM in test [4].

With `CCN1CCC=C(c2nnn(CC)n2)C1`, the Ki in test [3] was 78 nM; in test [4], 140 nM.

Consider `CCCCn1nnc(C2=CCCN(C)C2)n1`, for which the Ki in test [1] worked out at 81 nM; in test [2] it was 220 nM; in test [3], 5 nM; in test [4] it was 37 nM. For the same compound, the Ratio in the test filed under Rattus norvegicus [5] is 16; in the test filed under Rattus norvegicus [6], 5.9.

As for `CCCCCCn1nnc(C2=CCCN(C)C2)n1`, the Ki in test [1] came to 100 nM; in test [2], 220 nM; in test [3], 52 nM; in test [4], 32 nM. The Ratio in the test listed under Rattus norvegicus [5] was found to be 1.9; in the test filed under Rattus norvegicus [6] it was 6.9.

Turning to `CCCCN1CCC=C(c2nnn(CC)n2)C1`, the results for the inhibition constant (Ki) in test [3] and in test [4] were 340 nM and 1400 nM, respectively.

Consider `CCCn1ncc(C2=CCCNC2)n1`, for which the Ki amounted to 270 nM in test [1], 210 nM in test [2], 6.1 nM in test [3] and 77 nM in test [4]. Further, the Ratio was determined as 44 in the test filed under Rattus norvegicus [5] and 2.7 in the test filed under Rattus norvegicus [6].

In the case of `CCn1nncc1C1=CCCN(C)C1`, the values for the inhibition constant (Ki) in test [3] and in test [4] were 318 nM and 1700 nM, respectively.

Regarding `C#CCn1nnc(C2=CCCN(C)C2)n1`, the Ki in test [1] was 230 nM; in test [2] it was 100 nM; in test [3], 4.5 nM; in test [4], 44 nM. Also, the Ratio in the test listed under Rattus norvegicus [5] is 51; in the test filed under Rattus norvegicus [6], 2.3.

With `C=Cn1ncc(C2=CCCN(C)C2)n1`, the Ki is 33 nM in test [3] and 40 nM in test [4].

For `CCCCn1ncc(C2=CCCNC2)n1`, the Ki in test [1] is 250 nM; in test [2], 130 nM; in test [3], 4.9 nM; in test [4] it was 100 nM. Moreover, the values for the Ratio in the test listed under Rattus norvegicus [5] and in the test listed under Rattus norvegicus [6] were 51 and 1.3, respectively.

`CCCN1CCC=C(c2nnn(CC)n2)C1`: the Ki was 450 nM in test [3] and 900 nM in test [4].

Consider `CN1CCC=C(c2nnnn2C)C1`, for which the Ki was 5400 nM in test [3] and 24000 nM in test [4].

Take `CC1CC=C(c2nnn(C)n2)CN1` (configuration not stated): the results for the Ki in test [3] and in test [4] were 180 nM and 900 nM, respectively.

Take `Cn1nnc(C2CCCNC2)n1` (racemic): the Ki in test [3] is 33 nM; in test [4], 2300 nM.

`CN1CCC=C(c2nnn(C)n2)C1`: the Ki turned out to be 790 nM in test [1], 230 nM in test [2], 6.1 nM in test [3] and 250 nM in test [4]. In addition, the Ratio in the test filed under Rattus norvegicus [5] came out at 130; in the test filed under Rattus norvegicus [6], 0.9.

With `CCn1cc(C2=CCCN(C)C2)nn1`, the inhibitory constant (Ki) in test [3] is 990 nM; in test [4], 770 nM.

With `CC1=C(c2nnn(C)n2)CNCC1`, the figures for the Ki in test [3] and in test [4] were 570 nM and 960 nM, respectively.

On to `CCn1nnc(C2CCCNC2)n1` (racemic), for which the Ki in test [3] worked out at 230 nM; in test [4], 1100 nM.

Take `CC(C)n1nnc(C2=CCCN(C)C2)n1`: the Ki in test [1] was determined as 530 nM; in test [2], 270 nM; in test [3], 85 nM; in test [4] it was 84 nM. Moreover, the Ratio was determined as 6.2 in the test listed under Rattus norvegicus [5] and 3.2 in the test filed under Rattus norvegicus [6].

On to `CCCn1ncc(C2=CCCN(C)C2)n1`, for which the Ki in test [1] was determined as 47 nM; in test [2], 38 nM; in test [3] it was 2.6 nM; in test [4], 15 nM. The Ratio in the test listed under Rattus norvegicus [5] turned out to be 18; in the test listed under Rattus norvegicus [6], 2.5.

For `C#CCn1ncc(C2=CC(C)CNC2)n1` (configuration not stated), the figures for the inhibition constant (Ki) in test [3] and in test [4] were 31 nM and 30 nM, respectively.

On to `CCCn1nnc(C2=CCCN(C)C2)n1`, for which the inhibitory constant (Ki) is 100 nM in test [1], 180 nM in test [2], 2.8 nM in test [3] and 57 nM in test [4]. Further, the Ratio in the test filed under Rattus norvegicus [5] came to 36; in the test listed under Rattus norvegicus [6], 3.2.

Turning to `C#CCn1nnc(C2CCCNC2)n1` (racemic), the values for the Ki in test [3] and in test [4] were 31 nM and 260 nM, respectively.

As for `CN1CCCC(c2nnn(C)n2)C1` (racemic), the inhibition constant Ki in test [3] came to 1200 nM; in test [4] it was 4800 nM.

Regarding `C#CCn1ncc(C2CCCNC2)n1` (single isomer, unassigned; (+)), the Ki in test [1] came out at 230 nM; in test [2], 30 nM; in test [3], 5.2 nM; in test [4], 170 nM.

As for `C#CCn1ncc(C2=CCCN(C)C2)n1`, the Ki in test [1] came out at 41 nM; in test [2], 22 nM; in test [3] it was 1.6 nM; in test [4], 7.7 nM. Besides, the Ratio in the test listed under Rattus norvegicus [5] was found to be 26; in the test filed under Rattus norvegicus [6], 2.9.

In the case of `C#CCn1ncc(C2CCCNC2)n1` (stereo in doubt; (-)-15c), the results for the Ki in test [1], in test [3] and in test [4] were 270 nM, 7.8 nM and 140 nM, respectively.

On to `Cn1ncc(C2=CCCNC2)n1`, for which the Ki stood at 570 nM in test [1], 90 nM in test [2], 0.34 nM in test [3] and 500 nM in test [4]. Besides, the figures for the Ratio in the test filed under Rattus norvegicus [5] and in the test listed under Rattus norvegicus [6] were 1700 and 0.2, respectively.

These data come from ChEMBL document CHEMBL1127749 (J Med Chem, 1994).
